CAL PDZ FP-1 = inhibitors of human CAL PDZ peptide binding. Q9HD26. purified CAL PDZ, TMR-peptide fluorescence polarization, 1 h. inhibition, % at 20 µM. 330,000 compounds, 0.02% hits. AID 504414;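 active means highest replicate inhibition of at least 40%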
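Material: tagged CAL PDZ protein CerCALP, purified; buffer or medium: sodium phosphate/NaCl buffer pH 7.4 with TCEP, IgG, Thesit; also added: fluorescent TMR peptide probe; schedule: 1 h incubation at room temperature before polarization reading; technique: fluorescence polarization from S- and P-plane intensities, G-factor corrected; control set: unlabelled peptide and DMSO controls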
Tn7 DDE FP = disrupts Tn7 cyclic peptide binding to fibrin D-Dimer-E complex; 370,000 compounds, 0.13% hits; P02675; inhibition, % at 8.3 µM; FP displacement of FITC-Tn7 peptide from fibrin DD(E); 0% = median of compound wells per plate;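 active means inhibition above the mean of compounds falling within the control limits plus 3 SD of them, cut at about 14% in these data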
Target sequence (P02675 whole entry, looked up): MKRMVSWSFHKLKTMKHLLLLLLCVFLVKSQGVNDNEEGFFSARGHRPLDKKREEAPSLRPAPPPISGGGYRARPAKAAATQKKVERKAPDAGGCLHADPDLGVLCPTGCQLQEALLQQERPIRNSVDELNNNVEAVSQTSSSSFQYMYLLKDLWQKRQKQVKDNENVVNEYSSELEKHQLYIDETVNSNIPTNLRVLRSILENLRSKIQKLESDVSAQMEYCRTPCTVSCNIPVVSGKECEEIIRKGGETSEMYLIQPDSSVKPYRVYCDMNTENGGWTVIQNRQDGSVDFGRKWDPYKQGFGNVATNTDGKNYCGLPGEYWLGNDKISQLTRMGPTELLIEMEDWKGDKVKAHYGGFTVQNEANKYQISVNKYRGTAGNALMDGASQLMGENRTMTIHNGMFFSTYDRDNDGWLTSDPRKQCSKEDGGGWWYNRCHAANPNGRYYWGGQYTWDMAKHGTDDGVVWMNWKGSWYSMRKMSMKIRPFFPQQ
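System: human fibrin DD(E); quantity: Fibrin-DD(E) at 2 µM final; also added: fluorescent Tn7 probe at 0.1 µM; compound dosing: single nominal test concentration of 8.3 µM per compound; schedule: 10 min preincubation, 3 h with tracer, room temperature; detection: fluorescence polarization of the labelled Tn7 tracer; repeats: one replicate per compound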
Tn6 DDE FP = DD(E)-Tn6 binding inhibition, primary FP screen; AID 720509; inhibition, % at 8.3 µM; Fibrin DD(E) TRITC-Tn6 fluorescence polarization displacement; 370,000 compounds, 0.21% hits; P02675;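 active means inhibition above a per-campaign cutoff: mean of compounds within control limits plus 3 SD, cut at about 15% in these data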
ARNT TACC3 PPI = ARNT/TACC3 interaction disruption; Q9Y6A5; AlphaScreen His-ARNT PAS-B/GST-TACC3 binding, luminescence; TACC3 fragment carries E629A point mutation; inhibition, % at 9.99 µM; 390,000 compounds, 0.66% hits; AID 623870;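 active means mean inhibition of replicates at least 50% and at least half of replicates each reaching 50%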
CAL PDZ FP-2 = CAL PDZ (human) peptide binding inhibition; Q9HD26; purified CAL PDZ, TMR-peptide fluorescence polarization, 1 h; inhibition, % at 24.9 µM; 300,000 compounds, 0.92% hits; AID 602252;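 active means mean inhibition of at least 30% with at least half of replicates also reaching 30%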
GRK2 aptamer HTS = blocks RNA aptamer binding to human GRK2; P25098; bead flow cytometry, FAM-aptamer displacement from GRK2; inhibition of aptamer binding, % at 10 µM; 330,000 compounds, 0.59% hits;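 active means inhibition of aptamer binding above 40%, roughly 3 SD of noise, on plates passing a quality check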;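 further: median bead fluorescence of bound FAM aptamer so fluorescent compounds give negative values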
GRK2 inh confirm = human GRK2 inhibition confirmation, cherry pick 1. shares compounds with GRK2 aptamer HTS. bead-bound GRK2, FAM-aptamer displacement, flow cytometry. aptamer displacement, % at 10 µM. 2,000 compounds, 4% hits. AID 504451;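 active means aptamer displacement above 40%, near three times the noise of non-fluorescent compounds, on plates passing quality checks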;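 further: negative values mostly reflect intrinsic compound fluorescence rather than true enhancement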
Aptamer quench SP = counter-screen for GRK2 aptamer inhibitors: fluorescent aptamer quenchers. Carboxyfluorescein RNA aptamer on beads, flow cytometry quenching; active compounds read low. AID 504580. 2,000 tested, under 10 active. fluorescence response (% of DMSO), % at 10 µM. shares compounds with GRK2 aptamer HTS;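 active means compounds that quench the bead-bound fluorescent RNA probe, cutting fluorescence to under half of the solvent control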;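 further: counterscreen run without GRK2 so only probe quenching by compound is measured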
GRK2 CP2 = human GRK2 inhibition confirmation, cherry pick 2; inhibition of aptamer binding, % at 10 µM; 360 tested, under 10 active; bead-bound GRK2, FAM-aptamer displacement, flow cytometry; shares compounds with GRK2 aptamer HTS;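 active means inhibition of aptamer binding above 40%, about triple the noise seen with nonglowing compounds, on plates passing quality control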;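 further: negative values mostly come from compounds that fluoresce themselves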
FAM quench CP2 = aptamer fluorescence quenching in GRK2 counter-screen. carboxyfluorescein RNA aptamer beads, flow cytometry quenching; active compounds read low. 360 tested, under 10 active. fluorescence response vs DMSO, % at 10 µM. shares compounds with GRK2 aptamer HTS. AID 588494;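 active means response vs DMSO under 50%, meaning signal dropped by over half, treated as fluorescence quencher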;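 further: labelled aptamer on streptavidin beads without GRK2 as a quench counter-screen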
Hits are given with their value; . = inactive; / = not tested or not shown. Sampled rows, rich in hits. Any-hit rate of the full collection: about 1.8%.

SMILES	CAL PDZ FP-1	Tn7 DDE FP	Tn6 DDE FP	ARNT TACC3 PPI	CAL PDZ FP-2	GRK2 aptamer HTS	GRK2 inh confirm	Aptamer quench SP	others
O=C(CCN1C(=O)c2ccccc2C1=O)Nn1cnnc1	.	.	.	.	.	52.0	.	.
COc1ccc(OC)c(NC(=O)COC(=O)c2c3c(nc4ccccc24)CCCC3)c1	.	.	.	.	/	73	.	.
CC(C)C(NC(=O)c1ccco1)C(=O)NC1CCCCCC1 (stereo not drawn)	.	.	.	.	.	.	/	/
CCOCCCNC(=O)C1(O)c2cc(Br)ccc2NC(=O)N1c1ccc(OCC)cc1 (stereo not drawn)	.	.	.	.	.	61.0	.	.
COc1cccc(CC2(CO)CCCN(Cc3[nH]c4ccc(C)cc4c3C)C2)c1 (stereo not drawn)	.	.	.	.	.	.	.	.
COCC(=O)NC[C@H]1[C@@H](c2ccccc2)[C@H](CO)N1C(C)=O	/	/	/	.	/	/	/	/
N#Cc1c(SCC(=O)Nc2ccc(C(F)(F)F)cc2)sc2c(O)cc(=O)[nH]c12	.	.	.	.	.	.	/	/
Cc1nc(C)c(C(=O)C2=C(O)C(=O)N(CCN(C)C)C2c2ccco2)s1 (stereo not drawn)	.	.	.	.	.	.	/	/
O=C1N/C(=N/N=C/c2ccc(O)cc2)SC1Cc1ccccc1 (stereo not drawn)	.	.	.	.	.	.	/	/
CC(=O)Oc1ccc(N2C(=O)C3C4C=CC(CC4)C3C2=O)cc1[N+](=O)[O-] (stereo not drawn)	.	.	.	/	.	.	/	/
CC(=O)Nc1cccc(NC(=O)CSc2nnc3ccc(-c4ccccn4)nn23)c1	.	.	.	.	.	.	/	/
COc1ccc(-c2c(C#CC(C)(C)O)c3ccccc3n2C)cc1	.	.	.	.	.	94.0	/	/	GRK2 CP2=.;FAM quench CP2=.
Cc1ccc(NC(=S)NC2CCN(Cc3ccccc3)CC2)cc1	.	.	.	.	.	.	/	/
COc1cc(NC(=O)c2csc(-c3ccncc3)n2)cc(C(=O)Nc2cccc(C(F)(F)F)c2)c1	.	.	.	.	.	.	.	.
C=CCn1c(SCC(=O)NC)nc2sc3c(c2c1=O)CCC3	.	.	.	.	.	.	/	/	GRK2 CP2=.;FAM quench CP2=.
O=C(COc1ccc(Cl)cc1)Nc1cccc(-c2ccc(N3CCOCC3)nn2)c1	.	.	.	.	.	.	.	.
CC(C)(C)NC(=O)C1CCC(CNc2c(N3CCCCC3)c(=O)c2=O)CC1 (stereo not drawn)	.	.	.	.	.	.	/	/
Cc1ccc(/C=C2/C(=N)N3N=C(CC(=O)N4CCCC4)SC3=NC2=O)o1	.	.	.	/	.	.	.	.
CC(/C=N/NC(=O)c1ccccc1F)c1ccccc1 (stereo not drawn)	.	.	.	.	.	.	/	/
Cc1ccc(S(=O)(=O)Nc2ccc3c(c2)C(=O)N([C@H](C)CO)C[C@@H](C)[C@@H](CN(C)C(=O)Nc2ccccc2)OCCCC[C@@H](C)O3)cc1	/	/	/	.	/	/	/	/
O=C(C1CCOCC1)N1C[C@H]2[C@@H](c3ccccc31)[C@H](CO)N2Cc1ccccc1Cl	/	/	/	.	/	/	/	/
Cc1cccc(NC(=O)CCSc2ccccc2)c1C	.	.	.	.	.	.	/	/
COc1cccc(CNC(=O)C(C)n2ccc3cc(S(=O)(=O)N4CCCCCC4)ccc32)c1 (stereo not drawn)	.	.	.	.	.	.	/	/
C[C@H](O)C#Cc1ccc2c(c1)O[C@H](CN(C)C(=O)CN(C)C)[C@H](C)CN([C@@H](C)CO)S2(=O)=O	/	/	/	.	/	/	/	/
O=C(O)CSCc1cn2cc(Cl)ccc2n1	.	.	.	.	.	.	/	/
SMILES	CAL PDZ FP-1	Tn7 DDE FP	Tn6 DDE FP	ARNT TACC3 PPI	CAL PDZ FP-2	GRK2 aptamer HTS	GRK2 inh confirm	Aptamer quench SP	others
COc1ccc(NC(=O)CNC(=O)c2nn(-c3ccc(OC)cc3OC)c(=O)c3ccccc23)c(OC)c1	.	.	.	.	/	.	/	/
Cc1nc(SCC(=O)O)c2oc3ccccc3c2n1	.	.	.	.	.	.	/	/
COCC(C)n1c(C)cc(C(=O)COC(=O)c2nn(C)c(=O)c3ccccc23)c1C (stereo not drawn)	.	.	.	/	.	.	/	/
O=C(C[C@@H]1CC[C@H]2[C@@H](COC[C@H](O)CN2C(=O)Nc2ccc(Cl)cc2)O1)NC1Cc2ccccc2C1	/	/	/	.	/	/	/	/
CC(C)NC(=O)N(C)C[C@@H]1Oc2ncc(C3=CCCCC3)cc2C(=O)N([C@@H](C)CO)C[C@H]1C	/	/	/	.	/	/	/	/
CCOC(=O)[C@]12CCCC=C1N(CCCOC)C(=O)[C@@H]2CC(=O)N1CCCC1	/	.	.	/	/	/	/	/
CC1(C)OC(=O)C2=C(CC(CCc3ccccc3)OC2c2ccc(Cl)c(Cl)c2)O1 (stereo not drawn)	/	.	.	/	/	/	/	/
CCCNC(=O)C[C@H]1CC[C@H]2[C@@H](COc3ccc(NC(=O)Cc4ccccc4)cc3C(=O)N2C)O1	/	/	/	.	/	/	/	/
CCOc1ccc(S(=O)(=O)N2CCCC(C(=O)Nc3cc(C)cc(C)c3)C2)cc1 (stereo not drawn)	.	.	.	.	.	.	/	/
Cc1nn(-c2ccccc2)c(C)c1/C=N/NC(=O)c1ccc(F)cc1	.	.	.	.	.	.	/	/
COc1cc(NC(=O)C2CCCO2)c(C(=O)O)cc1OC (stereo not drawn)	.	/	/	.	/	.	.	.
CC(=O)n1c(=O)c2ccccc2c(=O)n1-c1ccccc1	.	.	.	.	.	.	.	.
COCC#Cc1ccc2c(c1)O[C@H](CN(C)C(=O)c1ccccc1F)[C@H](C)CN([C@H](C)CO)S2(=O)=O	/	/	/	.	/	/	/	/
CCN(CC)CCn1c(N)cc(=O)[nH]c1=O	.	.	.	/	.	.	/	/
Cc1cc(/C=N\NC(=O)COc2cccc3cccnc23)c(C)n1-c1ccc(Br)cc1	.	.	.	/	.	55.0	.	.
Cc1cc(C)cc(NC(=O)N2CCN(C/C=C/c3ccccc3)CC2)c1	.	.	.	.	.	.	/	/
O=C(C[C@@H]1C=C[C@@H](NC(=O)Nc2ccc3c(c2)OCO3)[C@H](CO)O1)NCc1ccc(Cl)cc1	/	/	/	.	/	/	/	/
O=C(O)C1CC(c2ccccc2F)=NO1 (stereo not drawn)	.	.	.	/	.	.	/	/	GRK2 CP2=.;FAM quench CP2=.
NC(=O)c1ccsc1NC(=O)CS(=O)(=O)c1ccccc1	.	.	.	/	.	.	/	/	GRK2 CP2=.;FAM quench CP2=.

Source: PubChem BioAssay (several laboratories)
